# Screening results from PubChem BioAssay.
# C2C12 statin: suppressors of statin myotoxicity in C2C12 myotubes, primary screen, cell-based, single point, plate reader; C2C12 myotubes + simvastatin, ATP luminescence, 48 h; scaled: DMSO 0, geranylgeraniol control 100; 330,000 tested, 0.78% active; rescue of ATP level, % at 7.49 µM; AID 602340, 2012;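 active = mean ATP rescue above about 67%, or every replicate alone reaching that limit, limit read from the data, passing the limit was not always enough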;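 also: myotubes were challenged with 10 µM simvastatin during compound exposure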
# ARFGAP1 inhibitor: inhibitors of rat ARFGAP1 GAP activity, primary screen, biochemical, fluorescence polarization, GDP tracer; inhibition, % at 16.5 µM; AID 651572, 2012; ADP-ribosylation factor GTPase-activating protein 1 (Rattus norvegicus), Q62848; Arfgap1-stimulated ARF1 GTP hydrolysis, GDP FP detection; 360,000 tested, 0.26% active;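 active = inhibition above a per-plate limit, mean inhibition of low control wells plus 3 SD, cut at about 25% in these data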;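 also: 0% = DMSO wells with enzyme and 100% = wells lacking Arfgap1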
#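 Replicates: Single well per compound | Assay system: Truncated rat Arfgap1 GAP domain | Control set: No-Arfgap1 wells (100%) versus DMSO full-reaction wells (0%) | Times: Enzyme reaction 120 min at 25 °C after 20 min preincubation | Reagent: Human ARF1(Δ1-17)-GTP substrate | Measured by: Tracer-displacement fluorescence polarization with EDTA stop, 620/688 nm | Measure: Percent inhibition of Arfgap1-stimulated GTP hydrolysis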
# APOBEC3A inh: APOBEC3A ssDNA deaminase inhibitors, primary screen, selectivity assay for APOBEC3G inhibitor project, biochemical, FAM/TAMRA oligo cleavage fluorescence; AID 493011, 2011; 330,000 tested, 0.41% active; recombinant A3A, FAM/TAMRA ssDNA deamination fluorescence; DNA dC->dU-editing enzyme APOBEC-3A (Homo sapiens), P31941; inhibition, % at 20 µM;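 active = at least 40% inhibition at 20 µM here, with at most 30% in a related deaminase screen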;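 also: plate controls were A3A with DMSO for no effect and wells lacking A3A enzyme for full effect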
# Target sequence (P31941 whole entry, looked up): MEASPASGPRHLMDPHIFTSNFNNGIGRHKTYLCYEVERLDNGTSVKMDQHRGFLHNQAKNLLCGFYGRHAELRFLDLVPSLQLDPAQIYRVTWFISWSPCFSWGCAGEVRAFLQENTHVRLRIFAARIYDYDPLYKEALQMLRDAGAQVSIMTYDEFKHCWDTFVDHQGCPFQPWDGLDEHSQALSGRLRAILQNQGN
# ASAP1 inh: inhibitors of human ASAP1 ArfGAP activity, primary screen, biochemical, fluorescence polarization | Arf-GAP with SH3 domain, ANK repeat and PH domain-containing protein 1 (Homo sapiens), … | ASAP1-stimulated ARF1 GTP hydrolysis, GDP FP detection | inhibition, % at 16.5 µM | 360,000 tested, 0.19% active; in the data active = inhibition above about 25%;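 also: 0% = vehicle with enzyme and substrate and 100% = no enzyme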
# Mot1-301 SUMO: yeast Mot1-301 growth rescue at high temperature, primary screen, SUMOylation pathway inhibitor project, S. cerevisiae, ATP luminescence, 38.5C; S. cerevisiae Mot1-301 growth rescue; percent above DMSO median, 100 means doubled; AID 2716, 2010; growth rescue, % at 18.8 µM; 320,000 tested, 1% active;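 active = every valid replicate shows activation above 250% relative to neutral control wells; inactive = the rest, any valid replicate at or below 250%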;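 also: OY570 slx delta 5 strain wells were the positive control but not used for scaling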
# APOBEC3G inh: APOBEC3G DNA deaminase inhibitors, primary screen, biochemical, fluorescence, single-stranded DNA substrate, uHTS | recombinant A3G, ssDNA deamination FAM/TAMRA fluorescence | inhibition, % at 20 µM | 330,000 tested, 0.28% active | AID 493012, 2011;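 active = inhibition of at least 40% at 20 µM, with no more than 30% in the related APOBEC3A deaminase screen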;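 also: plate controls were DMSO wells with A3G for no effect and wells lacking A3G enzyme for full effect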
# Target sequence (Q9HC16 whole entry, looked up): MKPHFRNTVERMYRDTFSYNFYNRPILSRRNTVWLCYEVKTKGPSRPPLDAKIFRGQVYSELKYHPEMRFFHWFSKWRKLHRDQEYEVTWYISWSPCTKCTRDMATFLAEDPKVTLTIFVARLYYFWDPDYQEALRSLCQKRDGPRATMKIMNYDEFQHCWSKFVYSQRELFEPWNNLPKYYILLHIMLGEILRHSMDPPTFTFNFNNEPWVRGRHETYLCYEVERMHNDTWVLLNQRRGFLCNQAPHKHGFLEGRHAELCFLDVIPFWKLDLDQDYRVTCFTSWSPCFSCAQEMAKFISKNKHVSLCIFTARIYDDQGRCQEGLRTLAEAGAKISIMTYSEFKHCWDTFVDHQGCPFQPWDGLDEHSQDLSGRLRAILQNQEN
# * = called active by the depositor; nt = no result shown. An excerpt weighted towards active compounds, which were near 2.1% of everything screened.
SMILES,C2C12 statin,ARFGAP1 inhibitor,APOBEC3A inh,ASAP1 inh,Mot1-301 SUMO,APOBEC3G inh
Cc1ccc(S(=O)(=O)N(C)C[C@H]2Oc3c(NC(=O)c4cc(C)nn4C)cccc3C(=O)N([C@H](C)CO)C[C@H]2C)cc1,18,nt,nt,nt,nt,nt
COc1cccc(C(=O)Nc2ccc3c(c2)C(=O)N(C)[C@@H]2CC[C@H](CC(=O)NCc4ccccc4F)O[C@@H]2CO3)c1,-13,nt,nt,nt,nt,nt
O=C(C[C@H]1CC[C@H]2[C@@H](COC[C@@H](O)CN2Cc2ccc(F)cc2)O1)NCCc1ccccc1,8,nt,nt,nt,nt,nt
C[n+]1cccc(CNC(=O)/C=N/O)c1,112*,10,34,0,nt,17
CCN(CC)P(=O)(c1ccccc1)c1c(C)nc2ccccn12 (stereo not given),-3,5,-2,-6,276*,-4
Cc1ccc(NC(=O)COC(=O)CCOc2ccccc2C)cc1,6,9,-1,2,15,-7
Cc1nc(N)sc1-c1nnc(SCC(=O)Nc2ccccc2C(F)(F)F)n1C,142*,1,-1,2,-6,-1
C[C@@H]1CN([C@H](C)CO)C(=O)c2cc(NS(=O)(=O)c3cccs3)ccc2O[C@@H](C)CCCCO[C@@H]1CN(C)Cc1ccc(C(F)(F)F)cc1,92*,nt,nt,nt,nt,nt
O=C1C[C@@H]2c3c(cccc3CN1Cc1ccccc1F)C[C@@H](O)[C@H]2O,126*,0,nt,13,nt,nt
COc1cc(NC(=O)Cc2cccc3ccccc23)c(C(=O)O)cc1OC,83*,2,-7,-5,18,-11
C[C@@H]1CN([C@H](C)CO)S(=O)(=O)c2ccc(C3=CCCC3)cc2O[C@H]1CN(C)C(=O)c1ccncc1,-29,nt,nt,nt,nt,nt
CO[C@H](CN(C)C(=O)Nc1ccc(C(F)(F)F)cc1)[C@H](C)CN(Cc1ccccc1Cl)[C@H](C)CO,-20,nt,nt,nt,nt,nt
COc1ccc(CN2CC(C(=O)NCCCN3CCOCC3)CC2=O)cc1 (stereo not given),98*,11,-9,11,-4,-1
COc1ccc(NC(=O)N(C)C[C@@H]2Oc3ccc(NC(=O)CCN4CCOCC4)cc3CC(=O)N([C@H](C)CO)C[C@@H]2C)cc1,1,nt,nt,nt,nt,nt
O=C(CCCCn1c(=O)c2ccccc2n(CC(=O)NC2CCCC2)c1=O)NC1CCCC1,81*,12,3,1,6,-5
CC(=O)C[C@@H](O)CC(=O)[C@@H]1OC(=O)CCCCCCCCc2ccccc21,125*,4,-1,4,27,0
NC(=O)C1CCN(C(=O)c2ccccc2CCc2ccccc2)CC1,2,10,1,8,-17,-4
CSc1cccc(CN2CCC(CO)(Cc3ccccc3)CC2)c1,nt,9,0,6,459*,-5
COc1cccc(NC(=O)N(C)C[C@@H]2OCc3ccccc3-c3c(n(C)c4ccccc34)C(=O)N([C@@H](C)CO)C[C@@H]2C)c1,12,nt,nt,nt,nt,nt
Cc1ccccc1OCCC(=O)Nc1ccc(S(=O)(=O)N(C)C2CCN(C)CC2)cc1,-14,11,1,-10,112,7
CCNC(=O)c1c(C)nc2ccccn12,nt,-16,0,10,nt,-5
O=c1cc(N2CCOCC2)[nH]c(=O)n1C1CCCCC1,122*,-3,-2,-6,-9,0
O=C(C[C@@H]1C=C[C@H](NC(=O)Nc2cc(F)ccc2F)[C@H](CO)O1)Nc1ccc(-c2ccccc2)cc1,-19,nt,nt,nt,nt,nt
COc1cc2c(N3CCOCC3)cc(O)c(CC(=O)Nc3ccccc3)c2cc1OC,115*,3,-2,4,87,-2
COc1ccc(NC(=O)Nc2ccc3c(c2)C(=O)N([C@@H](C)CO)C[C@@H](C)[C@@H](CN(C)C(=O)NC(C)C)O3)cc1,3,nt,nt,nt,nt,nt
SMILES,C2C12 statin,ARFGAP1 inhibitor,APOBEC3A inh,ASAP1 inh,Mot1-301 SUMO,APOBEC3G inh
COc1ccc(S(=O)(=O)N2CCCN(CC(=O)Nc3ccccc3F)CC2)cc1,2,0,-4,-4,242,-3
O=C(Nc1ccc(Br)cc1)C1CCCC1,-4,-3,-2,8,333*,0
COCC(=O)Nc1nc(-c2ccc(C)cc2)c(C)s1,123*,17,-3,-4,7,0
CC(=O)C[C@@H](O)CC(=O)[C@@H]1OC(=O)CCCCC/C=C/Cc2ccccc21,92*,-4,-1,-9,-12,-1
CNC[C@@H]1Oc2c(NC(=O)Nc3ccc(OC)cc3)cccc2C(=O)N([C@@H](C)CO)C[C@H]1C,26,nt,nt,nt,nt,nt
Cc1ccc(/C=N/NC(=O)CSc2nc3nc(C)cc(C)n3n2)cc1,22,19,-3,-9,-2,-5
CN(C)S(=O)(=O)c1cc(NC(=O)CN2CCN(c3ccccc3)CC2)ccc1Cl,nt,6,1,16,0,-2
C[C@@H]1CN([C@H](C)CO)C(=O)c2cc(C#CC3CC3)cnc2O[C@@H]1CN(C)C(=O)c1ccncc1,31,nt,nt,nt,nt,nt
Cc1ccc(NC(=S)N(CCN(C)C)Cc2cc3cccc(C)c3[nH]c2=O)cc1,114*,-1,0,1,5,-4
COc1cccc(C(C(=O)NC(C)(C)C)N(C(=O)CCC(=O)Nc2cc(C)on2)C(C)C)c1OC (stereo not given),nt,-2,2,-6,-2,-4
C[C@H](CO)N1C[C@H](C)[C@H](CN(C)CC2CCCCC2)Oc2ccc(NC(=O)Cn3cnnn3)cc2CC1=O,10,nt,nt,nt,nt,nt
O=S(=O)(Cc1ccccc1Cl)N1CCN(Cc2ccc3c(c2)OCO3)CC1,-8,0,-3,8,277*,-8
O=C(CCc1ccccc1)Nc1ccc(N2CCOCC2)c(Cl)c1,113*,5,-10,9,-3,-1
C[C@@H]1CN([C@H](C)CO)C(=O)c2cc(NS(=O)(=O)c3ccc(Cl)cc3)ccc2O[C@@H]1CN(C)C(=O)Nc1ccccc1,82*,nt,nt,nt,nt,nt
O=C(O)/C(=C\c1cn(-c2ccccc2)nc1-c1cccnc1)NC(=O)c1ccccc1,0,2,3,-10,1,-6
O=C(NCC(=O)N(Cc1ccccc1)C(C(=O)NC1CCCC1)c1cccnc1)c1ccco1 (stereo not given),10,-2,-4,20,296,-11
Cc1cccc(-c2ccc([C@H]3[C@@H](CO)N4CCCCN(C(=O)c5ccc6c(c5)OCO6)C[C@@H]34)cc2)c1,69*,nt,nt,nt,nt,nt
